In ChEMBL document CHEMBL4028916, “A Dipolar Cycloaddition Reaction To Access 6-Methyl-4,5,6,7-tetrahydro-1H-[1,2,3]triazolo[4,5-c]pyridines Enables the Discovery Synthesis and Preclinical Profiling of a P2X7 Antagonist Clinical Candidate” (J Med Chem, 2018):

Key:
[1] = Oral bioavailability in Sprague-Dawley rat at […] by LC-MS/MS method; format: ADME, organism-based; conditions: in vivo
[2] = Partition coefficient, log D of the compound at pH 7.4; format: physicochemical; conditions: octanol/water
[3] = AUC (24 hrs) in cynomolgus monkey at 0.125 mg/kg, iv or 0.625 mg/kg, po by LC-MS/MS method; format: ADME, organism-based, Macaca fascicularis; conditions: in vivo
[4] = Volume of distribution at steady state in Beagle dog at 0.125 mg/kg, iv or 0.625 mg/kg, po by LC-MS/MS method; format: ADME, organism-based, Canis lupus familiaris; conditions: in vivo, read-out: Vdss
[5] = Drug uptake in Sprague-Dawley rat brain administered at 10 mg/kg, po measured after 6.0 hrs; format: ADME, organism-based
In short: (§1)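 Male Sprague Dawley rats (300–400 g) given 10 mg/kg p.o. One compound was dosed as a 0.5% HPMC suspension and the other as a 20% HP-β-cyclodextrin solution. Two animals per time point were killed with CO2 at 0.5, 2 and 6 h, and plasma and brain drug levels were taken. Data are mean ± SEM (n=2).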

[6] = Drug uptake in Sprague-Dawley rat plasma administered at 10 mg/kg, po measured after 6.0 hrs; format: ADME, organism-based; in short: as §1
[7] = Clearance in Sprague-Dawley rat at 0.5 mg/kg, iv or […], po by LC-MS/MS method; format: ADME, organism-based; conditions: in vivo
[8] = Drug uptake in Sprague-Dawley rat brain administered at 10 mg/kg, po measured after 2.0 hrs; format: ADME, organism-based; in short: as §1
[9] = Cmax in dog at 300 mg/kg, po for 5 days; format: ADME, organism-based, Canis lupus familiaris; parameters: dose 300 mg/kg, route oral; conditions: in vivo
[10] = AUC in dog at 300 mg/kg, po for 5 days; format: ADME, organism-based, Canis lupus familiaris; conditions: in vivo
[11] = Half life in cynomolgus monkey at 0.125 mg/kg, iv by LC-MS/MS method; format: ADME, organism-based, Macaca fascicularis; conditions: in vivo
In short: (§2)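 Single-dose PK in male Sprague-Dawley rats, beagle dogs or cynomolgus monkeys, given i.v. and p.o. as a solution in 50% PEG400/50% water or 20% HP-β-CD. Plasma measured by LC–MS/MS; parameters from noncompartmental analysis.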

[12] = Cmax in Beagle dog at 0.125 mg/kg, iv or 0.625 mg/kg, po by LC-MS/MS method; format: ADME, organism-based, Canis lupus familiaris; conditions: in vivo
[13] = Clearance in cynomolgus monkey at 0.125 mg/kg, iv or 0.625 mg/kg, po by LC-MS/MS method; format: ADME, organism-based, Macaca fascicularis; conditions: in vivo
[14] = Volume of distribution at steady state in Sprague-Dawley rat at 0.5 mg/kg, iv or […], po by LC-MS/MS method; format: ADME, organism-based; conditions: in vivo, read-out: Vdss
[15] = Cmax in cynomolgus monkey at 0.125 mg/kg, iv or 0.625 mg/kg, po by LC-MS/MS method; format: ADME, organism-based, Macaca fascicularis; conditions: in vivo
[16] = Apparent permeability across apical to basolateral side in human Caco2 cells; format: ADME, cell-based; conditions: Caco-2
In short: (§3)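 Caco-2 bidirectional permeability, reported as Papp B-A/A-B (×10⁻⁶ cm/s).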

[17] = Oral bioavailability in cynomolgus monkey at 0.625 mg/kg by LC-MS/MS method; format: ADME, organism-based, Macaca fascicularis; conditions: in vivo; in short: as §2
[18] = Half life in Sprague-Dawley rat at 0.5 mg/kg, iv by LC-MS/MS method; format: ADME, organism-based; conditions: in vivo; in short: as §2
[19] = Drug uptake in Sprague-Dawley rat plasma administered at 10 mg/kg, po measured after 0.5 hrs; format: ADME, organism-based; in short: as §1
[20] = Cmax in rat at 250 mg/kg, po for 4 days; format: ADME, organism-based; parameters: dose 250 mg/kg, route oral; conditions: in vivo
[21] = Drug uptake in Sprague-Dawley rat brain administered at 10 mg/kg, po measured after 0.5 hrs; format: ADME, organism-based; in short: as §1
[22] = Half life in Beagle dog at 0.125 mg/kg, iv by LC-MS/MS method; format: ADME, organism-based, Canis lupus familiaris; conditions: in vivo
[23] = Drug uptake in Sprague-Dawley rat plasma administered at 10 mg/kg, po measured after 2.0 hrs; format: ADME, organism-based; in short: as §1
[24] = Oral bioavailability in Beagle dog at 0.625 mg/kg by LC-MS/MS method; format: ADME, organism-based, Canis lupus familiaris; conditions: in vivo; in short: as §2
[25] = Apparent permeability across basolateral to apical side in human Caco2 cells; format: ADME, cell-based; conditions: Caco-2; in short: as §3
[26] = AUC (24 hrs) in Sprague-Dawley rat at 0.5 mg/kg, iv or […], po by LC-MS/MS method; format: ADME, organism-based; conditions: in vivo
[27] = AUC (24 hrs) in Beagle dog at 0.125 mg/kg, iv or 0.625 mg/kg, po by LC-MS/MS method; format: ADME, organism-based, Canis lupus familiaris; conditions: in vivo
[28] = Cmax in Sprague-Dawley rat at 0.5 mg/kg, iv or […], po by LC-MS/MS method; format: ADME, organism-based; conditions: in vivo
[29] = Clearance in Beagle dog at 0.125 mg/kg, iv or 0.625 mg/kg, po by LC-MS/MS method; format: ADME, organism-based, Canis lupus familiaris; conditions: in vivo
[30] = Volume of distribution at steady state in cynomolgus monkey at 0.125 mg/kg, iv or 0.625 mg/kg, po by LC-MS/MS method; format: ADME, organism-based, Macaca fascicularis; conditions: in vivo, read-out: Vdss
[31] = AUC in rat dosed at 250 mg/kg, po for 4 days; format: ADME, organism-based; conditions: in vivo
[32] = tested on: Plasma; assay: Plasma concentration in dog; format: ADME, Canis lupus familiaris
[33] = AUC (24 hrs) in Beagle dog at […], iv or 1.25 mg/kg, po by LC-MS/MS method; format: ADME, organism-based, Canis lupus familiaris; conditions: in vivo
[34] = Half life in Sprague-Dawley rat at 1 mg/kg, iv by LC-MS/MS method; format: ADME, organism-based; conditions: in vivo; in short: as §2
[35] = Half life in cynomolgus monkey at 0.5 mg/kg, iv by LC-MS/MS method; format: ADME, organism-based, Macaca fascicularis; conditions: in vivo; in short: as §2
[36] = Clearance in Beagle dog at […], iv or 1.25 mg/kg, po by LC-MS/MS method; format: ADME, organism-based, Canis lupus familiaris; conditions: in vivo
[37] = AUC in rat at 125 mg/kg, po for 5 days; format: ADME, organism-based; conditions: in vivo
[38] = Oral bioavailability in Beagle dog at 1.25 mg/kg by LC-MS/MS method; format: ADME, organism-based, Canis lupus familiaris; conditions: in vivo; in short: as §2
[39] = Volume of distribution at steady state in cynomolgus monkey at 0.5 mg/kg, iv or […], po by LC-MS/MS method; format: ADME, organism-based, Macaca fascicularis; conditions: in vivo, read-out: Vdss
[40] = AUC (24 hrs) in cynomolgus monkey at 0.5 mg/kg, iv or […], po by LC-MS/MS method; format: ADME, organism-based, Macaca fascicularis; conditions: in vivo
[41] = Volume of distribution at steady state in Beagle dog at […], iv or 1.25 mg/kg, po by LC-MS/MS method; format: ADME, organism-based, Canis lupus familiaris; conditions: in vivo, read-out: Vdss
[42] = Clearance in cynomolgus monkey at 0.5 mg/kg, iv or […], po by LC-MS/MS method; format: ADME, organism-based, Macaca fascicularis; conditions: in vivo
[43] = AUC (24 hrs) in Sprague-Dawley rat at 1 mg/kg, iv or 5 mg/kg, po by LC-MS/MS method; format: ADME, organism-based; conditions: in vivo
[44] = Clearance in Sprague-Dawley rat at 1 mg/kg, iv or 5 mg/kg, po by LC-MS/MS method; format: ADME, organism-based; conditions: in vivo
[45] = Plasma concentration in guinea pig; format: ADME, Cavia porcellus
[46] = Cmax in rat at 125 mg/kg, po for 5 days; format: ADME, organism-based; parameters: dose 125 mg/kg, route oral; conditions: in vivo
[47] = Half life in Beagle dog at […], iv by LC-MS/MS method; format: ADME, organism-based, Canis lupus familiaris; conditions: in vivo
[48] = Oral bioavailability in cynomolgus monkey at […] by LC-MS/MS method; format: ADME, organism-based, Macaca fascicularis; conditions: in vivo
[49] = Cmax in Sprague-Dawley rat at 1 mg/kg, iv or 5 mg/kg, po by LC-MS/MS method; format: ADME, organism-based; conditions: in vivo
[50] = AUC in dog at 10 mg/kg, po for 5 days; format: ADME, organism-based, Canis lupus familiaris; conditions: in vivo
[51] = organism: Canis familiaris; assay: Toxicity in dog; parameters: species or system Canis lupus familiaris; conditions: in vivo
[52] = Cmax in Beagle dog at […], iv or 1.25 mg/kg, po by LC-MS/MS method; format: ADME, organism-based, Canis lupus familiaris; conditions: in vivo
[53] = Volume of distribution at steady state in Sprague-Dawley rat at 1 mg/kg, iv or 5 mg/kg, po by LC-MS/MS method; format: ADME, organism-based; conditions: in vivo, read-out: Vdss
[54] = organism: Cavia porcellus; assay: Toxicity in guinea pig; conditions: in vivo
[55] = Cmax in cynomolgus monkey at 0.5 mg/kg, iv or […], po by LC-MS/MS method; format: ADME, organism-based, Macaca fascicularis; conditions: in vivo
[56] = Cmax in dog at 10 mg/kg, po for 5 days; format: ADME, organism-based, Canis lupus familiaris; parameters: dose 10 mg/kg, route oral; conditions: in vivo
[57] = Oral bioavailability in Sprague-Dawley rat at 5 mg/kg by LC-MS/MS method; format: ADME, organism-based; conditions: in vivo; in short: as §2

C[C@H]1Cc2c(nnn2-c2ncc(F)cn2)CN1C(=O)c1cccc(C(F)(F)F)c1F
bioavailability [1]: 90%
logD [2]: 2.23
AUC at 24 h [3]: 122 ng·h/mL
Vd [4]: 2.6 L/kg
concentration at 6 h [5]: 1620 ng/mL
concentration at 6 h [6]: 1050 ng/mL
clearance [7]: 12 mL/min/kg
concentration at 2 h [8]: 2390 ng/mL
Cmax [9]: 5330 ng/mL
AUC at 120 h [10]: 78400 ng·h/mL
half-life [11]: 0.9 h
Cmax [12]: 305 ng/mL
clearance [13]: 26 mL/min/kg
Vd [14]: 2.5 L/kg
Cmax [15]: 36 ng/mL
Papp A→B [16]: 49 ×10⁻⁶ cm/s
bioavailability [17]: 30%
half-life [18]: 2.5 h
concentration at 0.5 h [19]: 855 ng/mL
Cmax [20]: 9260 ng/mL
concentration at 0.5 h [21]: 1060 ng/mL
half-life [22]: 8.8 h
concentration at 2 h [23]: 1880 ng/mL
bioavailability [24]: 123%
Papp B→A [25]: 73 ×10⁻⁶ cm/s
AUC at 24 h [26]: 3190 ng·h/mL
AUC at 24 h [27]: 3040 ng·h/mL
Cmax [28]: 541 ng/mL
clearance [29]: 3.8 mL/min/kg
Vd [30]: 1.7 L/kg
AUC at 96 h [31]: 108000 ng·h/mL

C[C@H]1Cc2c(nnn2-c2ncc(F)cn2)CN1C(=O)c1ccnc(C(F)(F)F)c1F [ZANVIPIXANT]
Cp [32]: 2820 ng/mL
AUC at 24 h [33]: 23300 ng·h/mL
logD [2]: 1.65
half-life [34]: 5.6 h
half-life [35]: 6 h
clearance [36]: 0.8 mL/min/kg
AUC at 120 h [37]: 291000 ng·h/mL
concentration at 6 h [5]: 1990 ng/mL
bioavailability [38]: 98%
concentration at 6 h [6]: 2440 ng/mL
Vd [39]: 1.3 L/kg
AUC at 24 h [40]: 16300 ng·h/mL
concentration at 2 h [8]: 2910 ng/mL
Vd [41]: 1.4 L/kg
clearance [42]: 2.6 mL/min/kg
AUC at 24 h [43]: 17500 ng·h/mL
clearance [44]: 3.7 mL/min/kg
Cp [45]: 4095 ng/mL
Cmax [46]: 26000 ng/mL
half-life [47]: 21.2 h
Papp A→B [16]: 35 ×10⁻⁶ cm/s
bioavailability [48]: 97%
concentration at 0.5 h [19]: 3190 ng/mL
concentration at 0.5 h [21]: 3040 ng/mL
concentration at 2 h [23]: 3430 ng/mL
Cmax [49]: 1750 ng/mL
AUC at 120 h [50]: 167000 ng·h/mL
Papp B→A [25]: 45 ×10⁻⁶ cm/s
NOAEL [51]: 1280 ng/mL
Cmax [52]: 1120 ng/mL
Vd [53]: 1.7 L/kg
NOAEL [54]: 1850 ng/mL
Cmax [55]: 1860 ng/mL
Cmax [56]: 10700 ng/mL
bioavailability [57]: 81%
